Reference: ChEMBL document CHEMBL1649330, “Multicenter study for defining the breakpoint for rifampin resistance in Neisseria meningitidis by rpoB sequencing” (2010)
≈ marks a conversion by molar mass, not a printed value.

Assays:
Type in all cases: functional
[1] = tested on: Neisseria meningitidis; test: Antimicrobial activity against Neisseria meningitidis expressing wild type rpoB18 allele by Etest
Outline: (§1)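 Rifampin MIC by Etest on meningococcal isolates from participating national laboratories, with rpoB sequenced for each isolate. Values are geometric means of MICs over all isolates carrying a given allele that lacks alterations at S548, H552 and S557 and lacks D542V. Only alleles represented by at least five isolates were reported.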

[2] = tested on: Neisseria meningitidis; test: Antimicrobial activity against Neisseria meningitidis harboring rpoB57 D542N mutant allele by Etest
Outline: (§2)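 Rifampin MIC by Etest on meningococcal clinical isolates collected by the participating national laboratories, with MIC read in mg/liter. The rpoB gene of each isolate was sequenced and assigned to an allele. Isolates were serogrouped by agglutination with serogroup-specific antisera.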

[3] = tested on: Neisseria meningitidis; test: Antimicrobial activity against Neisseria meningitidis harboring rpoB20 H552Y mutant allele by Etest; outline: as §2
[4] = tested on: Neisseria meningitidis; test: Antimicrobial activity against Neisseria meningitidis harboring rpoB32 H552Y mutant allele by Etest; outline: as §2
[5] = tested on: Neisseria meningitidis; test: Antimicrobial activity against Neisseria meningitidis expressing wild type rpoB27 allele by Etest; outline: as §1
[6] = tested on: Neisseria meningitidis; test: Antimicrobial activity against Neisseria meningitidis harboring rpoB11 H552N mutant allele by Etest; outline: as §2
[7] = tested on: Neisseria meningitidis; test: Antimicrobial activity against Neisseria meningitidis harboring rpoB51 H552Y mutant allele by Etest; outline: as §2
[8] = tested on: Neisseria meningitidis; test: Antimicrobial activity against Neisseria meningitidis expressing wild type rpoB4 allele by Etest; outline: as §1
[9] = tested on: Neisseria meningitidis; test: Antimicrobial activity against Neisseria meningitidis harboring rpoB37 G560S mutant allele by Etest; outline: as §2
[10] = tested on: Neisseria meningitidis; test: Antimicrobial activity against Neisseria meningitidis harboring rpoB16 H552Y mutant allele by Etest; outline: as §2
[11] = tested on: Neisseria meningitidis; test: Antimicrobial activity against Neisseria meningitidis harboring rpoB53 G560S mutant allele by Etest; outline: as §2
[12] = tested on: Neisseria meningitidis; test: Antimicrobial activity against Neisseria meningitidis harboring rpoB12 H552L mutant allele by Etest; outline: as §2
[13] = tested on: Neisseria meningitidis; test: Antimicrobial activity against Neisseria meningitidis expressing wild type rpoB2 allele by Etest; outline: as §1
[14] = tested on: Neisseria meningitidis; test: Antimicrobial activity against Neisseria meningitidis expressing wild type rpoB28 allele by Etest; outline: as §1
[15] = tested on: Neisseria meningitidis; test: Antimicrobial activity against Neisseria meningitidis expressing wild type rpoB34 allele by Etest; outline: as §1
[16] = tested on: Neisseria meningitidis; test: Antimicrobial activity against Neisseria meningitidis harboring rpoB14 S548F mutant allele by Etest; outline: as §2
[17] = tested on: Neisseria meningitidis; test: Antimicrobial activity against Neisseria meningitidis harboring rpoB44 H552Y mutant allele by Etest; outline: as §2
[18] = tested on: Neisseria meningitidis; test: Antimicrobial activity against Neisseria meningitidis harboring rpoB23 S548F mutant allele by Etest; outline: as §2
[19] = tested on: Neisseria meningitidis; test: Antimicrobial activity against Neisseria meningitidis harboring rpoB45 D542V mutant allele by Etest; outline: as §2
[20] = tested on: Neisseria meningitidis; test: Antimicrobial activity against Neisseria meningitidis harboring rpoB46 H552N mutant allele by Etest; outline: as §2
[21] = tested on: Neisseria meningitidis; test: Antimicrobial activity against Neisseria meningitidis harboring rpoB19 S557F mutant allele by Etest; outline: as §2
[22] = tested on: Neisseria meningitidis; test: Antimicrobial activity against Neisseria meningitidis harboring rpoB13 H552Y mutant allele by Etest; outline: as §2
[23] = tested on: Neisseria meningitidis; test: Antimicrobial activity against Neisseria meningitidis expressing wild type rpoB40 allele by Etest; outline: as §1
[24] = tested on: Neisseria meningitidis; test: Antimicrobial activity against Neisseria meningitidis harboring rpoB10 H552R mutant allele by Etest; outline: as §2
[25] = tested on: Neisseria meningitidis; test: Antimicrobial activity against Neisseria meningitidis expressing wild type rpoB9 allele by Etest; outline: as §1
[26] = tested on: Neisseria meningitidis; test: Antimicrobial activity against Neisseria meningitidis harboring rpoB50 S557F mutant allele by Etest; outline: as §2
[27] = tested on: Neisseria meningitidis; test: Antimicrobial activity against Neisseria meningitidis expressing wild type rpoB31 allele by Etest; outline: as §1
[28] = tested on: Neisseria meningitidis; test: Antimicrobial activity against Neisseria meningitidis harboring rpoB36 H552N mutant allele by Etest; outline: as §2
[29] = tested on: Neisseria meningitidis; test: Antimicrobial activity against Neisseria meningitidis harboring rpoB39 D542V mutant allele by Etest; outline: as §2
[30] = tested on: Neisseria meningitidis; test: Antimicrobial activity against Neisseria meningitidis expressing wild type rpoB1 allele by Etest; outline: as §1
[31] = tested on: Neisseria meningitidis; test: Antimicrobial activity against Neisseria meningitidis harboring rpoB17 H552Y mutant allele by Etest; outline: as §2
[32] = tested on: Neisseria meningitidis; test: Antimicrobial activity against Neisseria meningitidis harboring rpoB15 H552N mutant allele by Etest; outline: as §2
[33] = tested on: Neisseria meningitidis; test: Antimicrobial activity against Neisseria meningitidis harboring rpoB26 D542N and S557F mutant allele by Etest; outline: as §2
[34] = tested on: Neisseria meningitidis; test: Antimicrobial activity against Neisseria meningitidis expressing wild type rpoB5 allele by Etest; outline: as §1

For CO[C@H]1/C=C/O[C@@]2(C)Oc3c(C)c(O)c4c(O)c(c(/C=N/N5CCN(C)CC5)c(O)c4c3C2=O)NC(=O)/C(C)=C\C=C\[C@H](C)[C@H](O)[C@@H](C)[C@@H](O)[C@@H](C)[C@H](OC(C)=O)[C@@H]1C [RIFAMPIN], the MIC [1] was 0.024 µg/mL (≈ 0.0292 µM), the MIC [2] was 0.125 µg/mL (≈ 0.152 µM) and the MIC [3] was greater than 32 µg/mL. For the same molecule, the MIC [4] was greater than 32 µg/mL, the MIC [5] was 0.15 µg/mL (≈ 0.182 µM) and the MIC [6] was greater than 32 µg/mL. The MIC [7] was greater than 32 µg/mL, the MIC [8] was 0.089 µg/mL (≈ 0.108 µM) and the MIC [9] was 8 µg/mL (≈ 9.72 µM). For the same molecule, the MIC [10] was greater than 32 µg/mL, the MIC [11] was 0.125 µg/mL (≈ 0.152 µM) and the MIC [12] was greater than 32 µg/mL. The MIC [13] was 0.057 µg/mL (≈ 0.0693 µM), the MIC [14] was 0.025 µg/mL (≈ 0.0304 µM) and the MIC [15] was 0.029 µg/mL (≈ 0.0352 µM). It also gave an MIC [16] greater than 32 µg/mL, an MIC [17] of 256 µg/mL (≈ 311 µM) and an MIC [18] greater than 32 µg/mL. The MIC [19] was 256 µg/mL (≈ 311 µM), the MIC [20] was 256 µg/mL (≈ 311 µM) and the MIC [21] was greater than 32 µg/mL. It also gave an MIC [22] greater than 32 µg/mL, an MIC [23] of 0.034 µg/mL (≈ 0.0413 µM) and an MIC [24] greater than 32 µg/mL. The MIC [25] was 0.065 µg/mL (≈ 0.079 µM), the MIC [26] was greater than 32 µg/mL and the MIC [27] was 0.015 µg/mL (≈ 0.0182 µM). For the same molecule, the MIC [28] was 8 µg/mL (≈ 9.72 µM), the MIC [29] was greater than 32 µg/mL and the MIC [30] was 0.225 µg/mL (≈ 0.273 µM). It also gave an MIC [31] greater than 32 µg/mL, an MIC [32] greater than 32 µg/mL and an MIC [33] greater than 32 µg/mL. The MIC [34] was 0.061 µg/mL (≈ 0.0741 µM).
